ChEMBL document CHEMBL1166015, “Design, synthesis, and docking of highly hypolipidemic agents: Schizosaccharomyces pombe as a new model for evaluating alpha-asarone-based HMG-CoA reductase inhibitors” (Bioorg Med Chem, 2010)

Assays:
[1] = biological target: T1, 3-hydroxy-3-methylglutaryl-coenzyme A reductase (Schizosaccharomyces pombe 972h-, UniProt Q10283); test: Inhibition of Schizosaccharomyces pombe HMG-CoA reductase by spectrophotometry
T1 sequence (Q10283 whole entry): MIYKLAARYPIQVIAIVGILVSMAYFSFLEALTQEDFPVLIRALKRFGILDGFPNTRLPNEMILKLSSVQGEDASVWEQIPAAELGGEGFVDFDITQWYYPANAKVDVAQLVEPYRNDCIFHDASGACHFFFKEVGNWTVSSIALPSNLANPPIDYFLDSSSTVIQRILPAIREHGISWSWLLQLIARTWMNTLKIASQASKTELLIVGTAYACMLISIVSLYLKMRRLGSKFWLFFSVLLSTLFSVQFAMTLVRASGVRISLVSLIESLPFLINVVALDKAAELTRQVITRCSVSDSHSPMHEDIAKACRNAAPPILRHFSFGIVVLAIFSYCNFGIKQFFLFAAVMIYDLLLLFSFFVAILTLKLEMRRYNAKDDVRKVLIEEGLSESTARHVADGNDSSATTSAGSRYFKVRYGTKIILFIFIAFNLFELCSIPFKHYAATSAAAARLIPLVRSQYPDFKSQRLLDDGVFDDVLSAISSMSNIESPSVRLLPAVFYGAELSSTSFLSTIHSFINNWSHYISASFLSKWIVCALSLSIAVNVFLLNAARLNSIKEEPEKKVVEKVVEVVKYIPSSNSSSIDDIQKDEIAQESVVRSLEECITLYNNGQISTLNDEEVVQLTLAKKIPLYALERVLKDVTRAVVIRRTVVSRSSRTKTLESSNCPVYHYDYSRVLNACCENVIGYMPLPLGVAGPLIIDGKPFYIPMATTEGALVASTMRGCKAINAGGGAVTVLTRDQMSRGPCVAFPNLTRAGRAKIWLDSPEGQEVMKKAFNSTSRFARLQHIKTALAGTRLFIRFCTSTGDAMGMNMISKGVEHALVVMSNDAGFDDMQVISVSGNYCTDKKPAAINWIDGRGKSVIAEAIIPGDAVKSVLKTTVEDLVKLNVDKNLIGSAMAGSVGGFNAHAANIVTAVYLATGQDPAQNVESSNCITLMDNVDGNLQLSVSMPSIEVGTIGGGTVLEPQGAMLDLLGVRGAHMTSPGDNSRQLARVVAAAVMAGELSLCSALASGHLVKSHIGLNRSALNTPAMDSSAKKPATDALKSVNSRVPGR
How it was run: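 Membrane HMGR partially purified from S. pombe 972 h (YPD, 28 °C, 48 h) via centrifugation, Triton X-100 solubilization, 65 °C heat step, ammonium sulfate and calcium phosphate gel. Enzyme activated 37 °C 30 min, pre-incubated with compound (DMSO stocks 1–5 mM) 30 min at 37 °C. Assay: 200 µg enzyme, 0.13 mM HMG-CoA, 50 mM Tris-HCl pH 7.5; started with 0.13 mM NADPH; A340 decrease over 2 min; triplicate; IC50 derived.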

Mus musculus [2] = test: Hypolipidemic activity in high cholesterol diet fed ICR mouse assessed as reduction of triglyceride level at 100 mg/kg/day, po after 12 hrs of last cholesterol challenge relative to control; set-up: scale not given: the % may be the effect or the level left
Mus musculus [3] = test: Hypolipidemic activity in high cholesterol diet fed ICR mouse assessed as reduction of total cholesterol level at 100 mg/kg/day, ip after 12 hrs of last cholesterol challenge relative to control; format: functional; set-up: scale not given: the % may be the effect or the level left; settings: route intraperitoneal
How it was run: (§1)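 Male ICR mice (24–27 g), six per group, were fed a high-cholesterol diet ad libitum for 6 days (1.0% cholesterol, 0.5% sodium cholate, 5% butter, 30% sucrose, 10% casein, 53.5% chow). Basal-diet mice served as controls. Dosing was 5 mL/kg and solutions were made fresh. Mice were fasted 12 h before sacrifice and bled periorbitally. Serum TC, HDL-C and TG were read on an analyzer, with LDL-C by Friedewald.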

Mus musculus [4] = test: Hypolipidemic activity in ICR mouse assessed as decrease in Tyloxapol-induced HDL-cholesterol level at 100 mg/kg, ip administered 1 hr before Tyloxapol challenge and 22, 48 hrs after Tyloxapol challenge measured after 22 hrs relative to control; format: functional; set-up: scale not given: the % may be the effect or the level left; settings: route intraperitoneal
How it was run: (§2)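 Male ICR mice (24–27 g), groups of six. Hyperlipidemia induced by ip Tyloxapol (Triton WR 1339) 400 mg/kg in water. Drug given at 5 mL/kg 1 h before and 22 and 48 h after injection; vehicle controls. Blood drawn 22 h post-injection by periorbital bleeding. Serum total cholesterol, HDL-C and triglycerides measured on an automatic analyzer; LDL-C by the Friedewald equation. Values are % of the Tyloxapol group, mean ± SE.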

Mus musculus [5] = test: Hypolipidemic activity in high cholesterol diet fed ICR mouse assessed as reduction of LDL cholesterol level at 100 mg/kg/day, po after 12 hrs of last cholesterol challenge relative to control; set-up: scale not given: the % may be the effect or the level left
Mus musculus [6] = test: Hypolipidemic activity in high cholesterol diet fed ICR mouse assessed as reduction of triglyceride level at 50 mg/kg/day, po after 12 hrs of last cholesterol challenge relative to control; set-up: scale not given: the % may be the effect or the level left
Mus musculus [7] = test: Hypolipidemic activity in ICR mouse assessed as decrease in Tyloxapol-induced LDL-cholesterol level at 100 mg/kg, ip administered 1 hr before Tyloxapol challenge and 22, 48 hrs after Tyloxapol challenge measured after 22 hrs relative to control; format: functional; set-up: scale not given: the % may be the effect or the level left; settings: route oral, in the assay text read “po administered” for “ip administered”; how it was run: as §2
Mus musculus [8] = test: Hypolipidemic activity in high cholesterol diet fed ICR mouse assessed as reduction of HDL cholesterol level at 50 mg/kg/day, po after 12 hrs of last cholesterol challenge relative to control; set-up: scale not given: the % may be the effect or the level left
Mus musculus [9] = test: Hypolipidemic activity in high cholesterol diet fed ICR mouse assessed as reduction of LDL cholesterol level at 50 mg/kg/day, po after 12 hrs of last cholesterol challenge relative to control; set-up: scale not given: the % may be the effect or the level left
Mus musculus [10] = test: Hypolipidemic activity in ICR mouse assessed as decrease in Tyloxapol-induced total cholesterol level at 50 mg/kg, ip administered 1 hr before Tyloxapol challenge and 22, 48 hrs after Tyloxapol challenge measured after 22 hrs relative to control; format: functional; set-up: scale not given: the % may be the effect or the level left; settings: route oral, in the assay text read “po administered” for “ip administered”; how it was run: as §2
Mus musculus [11] = test: Hypolipidemic activity in ICR mouse assessed as decrease in Tyloxapol-induced HDL-cholesterol level at 50 mg/kg, ip administered 1 hr before Tyloxapol challenge and 22, 48 hrs after Tyloxapol challenge measured after 22 hrs relative to control; format: functional; set-up: scale not given: the % may be the effect or the level left; settings: route oral, in the assay text read “po administered” for “ip administered”; how it was run: as §2
Mus musculus [12] = test: Hypolipidemic activity in high cholesterol diet fed ICR mouse assessed as reduction of HDL cholesterol level at 100 mg/kg/day, po after 12 hrs of last cholesterol challenge relative to control; set-up: scale not given: the % may be the effect or the level left
Mus musculus [13] = test: Hypolipidemic activity in ICR mouse assessed as decrease in Tyloxapol-induced triglyceride level at 100 mg/kg, ip administered 1 hr before Tyloxapol challenge and 22, 48 hrs after Tyloxapol challenge measured after 22 hrs relative to control; format: functional; set-up: scale not given: the % may be the effect or the level left; settings: route intraperitoneal; how it was run: as §2
Mus musculus [14] = test: Hypolipidemic activity in ICR mouse assessed as decrease in Tyloxapol-induced total cholesterol level at 100 mg/kg, ip administered 1 hr before Tyloxapol challenge and 22, 48 hrs after Tyloxapol challenge measured after 22 hrs relative to control; format: functional; set-up: scale not given: the % may be the effect or the level left; settings: route oral, in the assay text read “po administered” for “ip administered”; how it was run: as §2
Mus musculus [15] = test: Hypolipidemic activity in high cholesterol diet fed ICR mouse assessed as reduction of total cholesterol level at 50 mg/kg, ip after 12 hrs of last cholesterol challenge relative to control; format: functional; set-up: scale not given: the % may be the effect or the level left; settings: route intraperitoneal; how it was run: as §1
Mus musculus [16] = test: Hypolipidemic activity in ICR mouse assessed as decrease in Tyloxapol-induced triglyceride level at 50 mg/kg, ip administered 1 hr before Tyloxapol challenge and 22, 48 hrs after Tyloxapol challenge measured after 22 hrs relative to control; format: functional; set-up: scale not given: the % may be the effect or the level left; settings: route intraperitoneal; how it was run: as §2
Mus musculus [17] = test: Hypolipidemic activity in ICR mouse assessed as decrease in Tyloxapol-induced LDL-cholesterol level at 50 mg/kg, ip administered 1 hr before Tyloxapol challenge and 22, 48 hrs after Tyloxapol challenge measured after 22 hrs relative to control; format: functional; set-up: scale not given: the % may be the effect or the level left; settings: route oral, in the assay text read “po administered” for “ip administered”; how it was run: as §2

Structure (SMILES): CCCCCc1cc(OC)c(OC)cc1OC
- IC50 ([1]; read-out: IC50): 84.6 µM

Structure (SMILES): C=CCc1cc(OC)c(OCC(=O)O)cc1[N+](=O)[O-]
- IC50 ([1]; read-out: IC50): 144 µM

Structure (SMILES): C=CCc1ccc(OCCNC(=O)c2cccc(Cl)c2)c(OC)c1
- IC50 ([1]; read-out: IC50): 239 µM

Structure (SMILES): C/C=C/c1cc(OC)c(OC)cc1N
- IC50 ([1]; read-out: IC50): 167 µM

Structure (SMILES): CCCc1ccc(OCC(=O)O)c(OC)c1
- Activity (Mus musculus [2]): -27.55%
- Activity (Mus musculus [3]): -25.66%
- Activity (Mus musculus [4]): -15.32%
- Activity (Mus musculus [5]): -44.51%
- Activity (Mus musculus [6]): -38.38%
- Activity (Mus musculus [7]): -39.12%
- Activity (Mus musculus [8]): -15.66%
- Activity (Mus musculus [9]): -33.54%
- Activity (Mus musculus [10]): -21.28%
- Activity (Mus musculus [11]): -18.23%
- Activity (Mus musculus [12]): -19.33%
- Activity (Mus musculus [13]): -29.89%
- Activity (Mus musculus [14]): -22.59%
- Activity (Mus musculus [15]): -32.83%
- Activity (Mus musculus [16]): -32.46%
- Activity (Mus musculus [17]): -32.56%

Structure (SMILES): CCCc1cc(OC)c(OCC(=O)OC)cc1[N+](=O)[O-]
- Activity (Mus musculus [2]): -28.78%
- Activity (Mus musculus [3]): -39.51%
- Activity (Mus musculus [4]): -25.81%
- Activity (Mus musculus [5]): -16.76%
- Activity (Mus musculus [6]): -41.98%
- Activity (Mus musculus [7]): -33.33%
- Activity (Mus musculus [8]): -11.36%
- Activity (Mus musculus [9]): -21.13%
- Activity (Mus musculus [10]): -68.64%
- Activity (Mus musculus [11]): -23.15%
- Activity (Mus musculus [12]): -11.43%
- Activity (Mus musculus [13]): -19.91%
- Activity (Mus musculus [14]): -60.1%
- Activity (Mus musculus [15]): -48.64%
- Activity (Mus musculus [16]): -11.99%
- Activity (Mus musculus [17]): -45.69%

Structure (SMILES): CCCc1cc(OC)c(OCC(=O)O)cc1[N+](=O)[O-]
- Activity (Mus musculus [2]): -47.72%
- Activity (Mus musculus [3]): -50.22%
- Activity (Mus musculus [4]): -20.86%
- Activity (Mus musculus [5]): -28.88%
- Activity (Mus musculus [6]): -49.21%
- Activity (Mus musculus [7]): -44.61%
- Activity (Mus musculus [8]): -79.36%
- IC50 ([1]; read-out: IC50): 135 µM
- Activity (Mus musculus [9]): -41.1%
- Activity (Mus musculus [10]): -51.59%
- Activity (Mus musculus [11]): -21.86%
- Activity (Mus musculus [12]): -55.62%
- Activity (Mus musculus [13]): -25.11%
- Activity (Mus musculus [14]): -59.67%
- Activity (Mus musculus [15]): -47.12%
- Activity (Mus musculus [16]): -10.09%
- Activity (Mus musculus [17]): -40.34%

Structure (SMILES): CCOC(=O)COc1cccc(C(C)=O)c1
- IC50 [1]: Not Active

Structure (SMILES): C/C=C/c1cc(OC)c(OC)cc1Cl
- IC50 ([1]; read-out: IC50): 71.4 µM

Structure (SMILES): CCC(O)c1cc(OC)c(OC)cc1N (centres undefined)
- IC50 ([1]; read-out: IC50): 153 µM

Structure (SMILES): C=CCc1ccc(OCC(=O)O)c(OC)c1
- IC50 ([1]; read-out: IC50): 73.4 µM

Structure (SMILES): CCC(C)(C)C(=O)O[C@H]1C[C@@H](C)C=C2C=C[C@H](C)[C@H](CC[C@@H]3C[C@@H](O)CC(=O)O3)[C@H]21 [SIMVASTATIN]
- IC50 ([1]; read-out: IC50): 95.2 µM

Structure (SMILES): C/C=C/c1cc(OC)c(OC)cc1OC [TRANS-ASARONE]
- IC50 ([1]; read-out: IC50): 2490 µM
